Activity calls are given as the source filed them. The rule behind the calls is not given here.
Legend:
Assay type in all cases: functional
[1] = test system: Staphylococcus aureus; experiment: Antibacterial activity against Staphylococcus aureus MTCC 96 assessed as bacterial growth inhibition by microdilution method
Procedure, shortened: (§1)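 Broth microdilution against Gram-positive and Gram-negative strains. The endpoint is the minimal inhibitory concentration, in µg/ml.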

[2] = test system: Bacillus subtilis; experiment: Antibacterial activity against Bacillus subtilis MTCC 441 assessed as bacterial growth inhibition by microdilution method; procedure, shortened: as §1
[3] = test system: Pseudomonas aeruginosa; experiment: Antibacterial activity against Pseudomonas aeruginosa MTCC 424 assessed as bacterial growth inhibition by microdilution method; procedure, shortened: as §1
[4] = test system: Escherichia coli; experiment: Antibacterial activity against Escherichia coli MTCC 443 assessed as bacterial growth inhibition by microdilution method; procedure, shortened: as §1
[5] = test system: Aspergillus niger; experiment: Antifungal activity against Aspergillus niger MTCC 404 assessed as zone of inhibition at 15.9 uM incubated for 2 days by cross streak plate method; conditions: MTCC 404, 48 h, time 2 day, read-out: IZ
Procedure, shortened: (§2)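 Fungal strain (A. niger MTCC 404 or S. cerevisiae MTCC 1344) was incubated with the compound for 2 days at 37 °C. Growth inhibition was then assessed by the cross streak plate method.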

[6] = test system: Aspergillus niger; experiment: Antifungal activity against Aspergillus niger MTCC 404 assessed as zone of inhibition at 23.9 uM incubated for 2 days by cross streak plate method; conditions: MTCC 404, 48 h, time 2 day, read-out: IZ; procedure, shortened: as §2
[7] = test system: Aspergillus niger; experiment: Antifungal activity against Aspergillus niger MTCC 404 assessed as zone of inhibition at 31.8 uM incubated for 2 days by cross streak plate method; conditions: MTCC 404, 48 h, time 2 day, read-out: IZ; procedure, shortened: as §2
[8] = test system: Saccharomyces cerevisiae; experiment: Antifungal activity against Saccharomyces cerevisiae MTCC 1344 assessed as zone of inhibition at 15.9 uM incubated for 2 days by cross streak plate method; conditions: MTCC 1344, 48 h, time 2 day, read-out: IZ; procedure, shortened: as §2
[9] = test system: Saccharomyces cerevisiae; experiment: Antifungal activity against Saccharomyces cerevisiae MTCC 1344 assessed as zone of inhibition at 23.9 uM incubated for 2 days by cross streak plate method; conditions: MTCC 1344, 48 h, time 2 day, read-out: IZ; procedure, shortened: as §2
[10] = test system: Saccharomyces cerevisiae; experiment: Antifungal activity against Saccharomyces cerevisiae MTCC 1344 assessed as zone of inhibition at 31.8 uM incubated for 2 days by cross streak plate method; conditions: MTCC 1344, 48 h, time 2 day, read-out: IZ; procedure, shortened: as §2
[11] = Antioxidant activity assessed as DPPH radical scavenging activity
[12] = test system: Aspergillus niger; experiment: Antifungal activity against Aspergillus niger MTCC 404 assessed as zone of inhibition at 14.8 uM incubated for 2 days by cross streak plate method; conditions: MTCC 404, 48 h, time 2 day, read-out: IZ; procedure, shortened: as §2
[13] = test system: Aspergillus niger; experiment: Antifungal activity against Aspergillus niger MTCC 404 assessed as zone of inhibition at 22.2 uM incubated for 2 days by cross streak plate method; conditions: MTCC 404, 48 h, time 2 day, read-out: IZ; procedure, shortened: as §2
[14] = test system: Aspergillus niger; experiment: Antifungal activity against Aspergillus niger MTCC 404 assessed as zone of inhibition at 29.7 uM incubated for 2 days by cross streak plate method; conditions: MTCC 404, 48 h, time 2 day, read-out: IZ; procedure, shortened: as §2
[15] = test system: Saccharomyces cerevisiae; experiment: Antifungal activity against Saccharomyces cerevisiae MTCC 1344 assessed as zone of inhibition at 14.8 uM incubated for 2 days by cross streak plate method; conditions: MTCC 1344, 48 h, time 2 day, read-out: IZ; procedure, shortened: as §2
[16] = test system: Saccharomyces cerevisiae; experiment: Antifungal activity against Saccharomyces cerevisiae MTCC 1344 assessed as zone of inhibition at 22.2 uM incubated for 2 days by cross streak plate method; conditions: MTCC 1344, 48 h, time 2 day, read-out: IZ; procedure, shortened: as §2
[17] = test system: Saccharomyces cerevisiae; experiment: Antifungal activity against Saccharomyces cerevisiae MTCC 1344 assessed as zone of inhibition at 29.7 uM incubated for 2 days by cross streak plate method; conditions: MTCC 1344, 48 h, time 2 day, read-out: IZ; procedure, shortened: as §2
[18] = test system: Aspergillus niger; experiment: Antifungal activity against Aspergillus niger MTCC 404 assessed as zone of inhibition at 18.3 uM incubated for 2 days by cross streak plate method; conditions: MTCC 404, 48 h, time 2 day, read-out: IZ; procedure, shortened: as §2
[19] = test system: Aspergillus niger; experiment: Antifungal activity against Aspergillus niger MTCC 404 assessed as zone of inhibition at 27.5 uM incubated for 2 days by cross streak plate method; conditions: MTCC 404, 48 h, time 2 day, read-out: IZ; procedure, shortened: as §2
[20] = test system: Aspergillus niger; experiment: Antifungal activity against Aspergillus niger MTCC 404 assessed as zone of inhibition at 36.6 uM incubated for 2 days by cross streak plate method; conditions: MTCC 404, 48 h, time 2 day, read-out: IZ; procedure, shortened: as §2
[21] = test system: Saccharomyces cerevisiae; experiment: Antifungal activity against Saccharomyces cerevisiae MTCC 1344 assessed as zone of inhibition at 18.3 uM incubated for 2 days by cross streak plate method; conditions: MTCC 1344, 48 h, time 2 day, read-out: IZ; procedure, shortened: as §2
[22] = test system: Saccharomyces cerevisiae; experiment: Antifungal activity against Saccharomyces cerevisiae MTCC 1344 assessed as zone of inhibition at 27.5 uM incubated for 2 days by cross streak plate method; conditions: MTCC 1344, 48 h, time 2 day, read-out: IZ; procedure, shortened: as §2
[23] = test system: Saccharomyces cerevisiae; experiment: Antifungal activity against Saccharomyces cerevisiae MTCC 1344 assessed as zone of inhibition at 36.6 uM incubated for 2 days by cross streak plate method; conditions: MTCC 1344, 48 h, time 2 day, read-out: IZ
Procedure, shortened: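 S. cerevisiae MTCC 1344 cultures were incubated for 2 days at 37 °C and then tested by the cross streak plate method.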

Compound `O=C(CSc1nnc(-c2ccccc2OCc2cn(-c3ccccc3)nn2)n1Cc1ccccc1)c1cccc(Cl)c1` has an MIC [1] of 8 µg/mL, an MIC [2] of 4.1 µg/mL and an MIC [3] of 7.5 µg/mL. The MIC [4] was > 40.8 µg/mL, the zone of inhibition at 15.9 µM [5] was 2 mm and the zone of inhibition at 23.9 µM [6] was 2 mm. The zone of inhibition at 31.8 µM [7] was 3 mm, the zone of inhibition at 15.9 µM [8] was 1.5 mm and the zone of inhibition at 23.9 µM [9] was 2 mm. The zone of inhibition at 31.8 µM [10] was 3 mm and the Activity [11] was “inactive”.
With `O=C(CSc1nnc(-c2ccccc2OCc2cn(-c3ccc(Cl)cc3)nn2)n1Cc1ccccc1)c1ccc(Br)cc1` the MIC [1] was 8.5 µg/mL, the MIC [2] was 4.4 µg/mL and the MIC [3] was 8.1 µg/mL. For the same compound, the MIC [4] was 9 µg/mL, the zone of inhibition at 14.8 µM [12] was 2 mm and the zone of inhibition at 22.2 µM [13] was 2 mm. The zone of inhibition at 29.7 µM [14] was 3 mm, the zone of inhibition at 14.8 µM [15] was 1.5 mm and the zone of inhibition at 22.2 µM [16] was 2 mm. The zone of inhibition at 29.7 µM [17] was 3 mm and the Activity [11] was “inactive”.
`O=C(Sc1nnc(-c2ccccc2OCc2cn(-c3ccccc3)nn2)n1Cc1ccccc1)c1ccccc1` gave an MIC [1] of 8.9 µg/mL, an MIC [2] of 4 µg/mL and an MIC [3] of 8.7 µg/mL. For the same compound, the MIC [4] was 10 µg/mL, the zone of inhibition at 18.3 µM [18] was 5.5 mm and the zone of inhibition at 27.5 µM [19] was 6.8 mm. It also gave a zone of inhibition at 36.6 µM [20] of 7 mm, a zone of inhibition at 18.3 µM [21] of 6 mm and a zone of inhibition at 27.5 µM [22] of 6.8 mm. The zone of inhibition at 36.6 µM [23] was 6.7 mm and the Activity [11] was “inactive”.

From ChEMBL document CHEMBL4814044, “Design and synthesis, biological evaluation of bis-(1,2,3- and 1,2,4)-triazole derivatives as potential antimicrobial and antifungal agents” (2021)
